EBV LMP1 NFkB = Epstein-Barr LMP1 NF-kappaB reporter inhibition. inhibition, % at 12.5 µM. hit rate 0.69% among 350,000. LMP1-induced NF-kappaB luciferase reporter cells, luminescence; in the data active = inhibition above about 41%;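 also: 0% = neutral control wells and 100% = reference inhibitor control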
FN deposit inh = fibronectin deposition inhibition | AH1F fibroblasts, Alexa488-fibronectin deposition fluorescence, overnight | inhibition, % at 12.6 µM | hit rate 0.086% among 350,000;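 active = mean inhibition across replicates of 30% or more, regardless of how many single replicates reach that level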;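 also: positive control wells lacked labelled fibronectin entirely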
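Assay system: AH1F fibroblast monolayer, labelled fibronectin deposition. Amount: 10000 cells per well. Also added: labelled fibronectin 24 nM. Compound: single-point pinned compound. Incubation: cell attachment 1 h, compound and FN exposure overnight. Detection: fluorescence after three HBSS washes, excitation 485 nm, emission 525 nm. Read-out: inhibition of fibronectin deposition signal.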
aSyn 5UTR inh = MLPCN primary screen, SNCA 5' untranslated region; alpha-synuclein 5'UTR reporter, inhibitor activity; inhibition, % (tested at 7.5 µM); hit rate 0.82% among 300,000; in the data active = inhibition above about 60%;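 also: H4 neuroglioblastoma cells stably carrying SNCA 5'UTR luciferase fusion; 0% = DMSO wells and 100% = positive control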
Shn3 inh set2 = Schnurri-3 reporter inhibition in Clone20 osteoblasts. AID 588674. inhibition, % at 12.5 µM. Clone20 osteoblast Shn3 3'UTR firefly luciferase, 24 h. hit rate 0.52% among 360,000;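 active = mean inhibition of at least 75% with every replicate also reaching 75%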;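 also: 0% = median of neutral control wells and 100% = pilot-screen positive control compound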
EWS-Fli inh = inhibitors of EWS/Fli oncoprotein transcriptional activity | AID 651661 | inhibition, % at 12.6 µM | hit rate 0.67% among 350,000 | A673 NR0B1-luciferase reporter, viability-normalised;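 active = mean inhibition of at least 50% after viability correction, with every replicate also passing that limit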;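 also: firefly luciferase signal divided by Alamar Blue viability fluorescence both relative to DMSO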
PAX8 inh HTS = inhibitors of PAX8 transcriptional activity in RMG-I cells | hit rate 1.2% among 360,000 | inhibition, % at 12.6 µM | RMG-I TPO-luciferase reporter, SteadyGlo, 24 h;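 active = mean replicate inhibition at least 60% with every replicate also reaching 60%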;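 also: luciferase light reporting Pax8 driven TPO promoter activity; plate controls were median of neutral control wells for no effect and mitoxantrone controls for full effect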
The depositor's hits bear a star. This is a sample that favours compounds with a hit; in the whole collection about 2.1% have one here.

O=C(Nc1ccccc1F)N1CCCCN2[C@H](CO)[C@@H](c3ccc(C#Cc4ccccc4)cc3)[C@@H]2C1 was read as PAX8 inh HTS -22.
Screening C[C@@H]1CN([C@@H](C)CO)C(=O)c2cc(NC(=O)Nc3ccc(C(F)(F)F)cc3)ccc2O[C@@H](C)CCCCO[C@@H]1CN(C)Cc1ccncc1 returned EWS-Fli inh 3 and PAX8 inh HTS 83*.
C[C@@H](O)C#Cc1ccc([C@@H]2[C@@H](CO)N3CCCCN(S(=O)(=O)c4ccccc4)C[C@@H]23)cc1 was read as EWS-Fli inh -1 and PAX8 inh HTS -25.
For O=C1C=C(NCCN2CCOCC2)C(=O)c2cnccc21 the results were aSyn 5UTR inh 131*.
CN1C(=O)c2cc(NC(=O)C3CCCCC3)ccc2OC[C@H]2O[C@H](CC(=O)NCCc3ccncc3)CC[C@@H]21 was read as FN deposit inh -11, EWS-Fli inh 2 and PAX8 inh HTS 11.
For Cc1ccc(S(=O)(=O)Nc2ccc3c(c2)CC(=O)N([C@@H](C)CO)C[C@@H](C)[C@H](CN(C)Cc2ccc(Cl)c(Cl)c2)O3)cc1 the results were FN deposit inh 16, EWS-Fli inh 19 and PAX8 inh HTS 92*.
Screening CCOC(=O)c1c[nH]c2ccc3ccccc3c2c1=O returned EBV LMP1 NFkB 2, FN deposit inh 2, aSyn 5UTR inh -29, Shn3 inh set2 8, EWS-Fli inh 0 and PAX8 inh HTS 1.
Screening C[C@@H]1CCCCO[C@@H](CN(C)S(=O)(=O)c2ccc(Cl)cc2)[C@H](C)CN([C@H](C)CO)C(=O)c2cc(NS(=O)(=O)c3ccc(Cl)cc3)ccc2O1 returned FN deposit inh 5, EWS-Fli inh 23 and PAX8 inh HTS 90*.
Screening NC(=O)c1sc2nc3c(c(-c4cccs4)c2c1N)CCCCC3 returned EBV LMP1 NFkB 72*, FN deposit inh 9, aSyn 5UTR inh 42 and Shn3 inh set2 -5.
For CCCCCC(C)NC(=S)NC(=O)c1cc(S(=O)(=O)N2CCOCC2)ccc1C (stereo unspecified) the results were EBV LMP1 NFkB -6, FN deposit inh 3, aSyn 5UTR inh 66*, Shn3 inh set2 10 and PAX8 inh HTS 25.
C/C=C/c1cnc2c(c1)C(=O)N([C@H](C)CO)C[C@H](C)[C@H](CN(C)C(=O)Cc1ccccn1)O2 was read as EWS-Fli inh -12 and PAX8 inh HTS -21.
COc1cc(/C=C2/C(=O)CNC2=O)ccc1O was read as EBV LMP1 NFkB 8, FN deposit inh 2, aSyn 5UTR inh 4, Shn3 inh set2 7 and PAX8 inh HTS -11.
COC(=O)c1cccc(-c2noc(-c3ccccc3F)n2)c1 was read as EBV LMP1 NFkB 38, FN deposit inh 9, Shn3 inh set2 -29, EWS-Fli inh 90* and PAX8 inh HTS 46.
`CCOC(=O)c1c(C)[nH]c(C(=O)OCC(=O)NC(C)(C)C)c1C` gave EBV LMP1 NFkB 0, FN deposit inh -5, aSyn 5UTR inh -19, Shn3 inh set2 16, EWS-Fli inh -5 and PAX8 inh HTS 17.
For C[C@H](CO)N1C[C@H](C)[C@@H](CN(C)Cc2ccccc2)Oc2ccc(NC(=O)Nc3ccc(C(F)(F)F)cc3)cc2CC1=O the results were EWS-Fli inh 23 and PAX8 inh HTS 96*.
For CCOC(=O)/C=c1\s/c(=C\c2c(OC)ccc3ccccc23)c(=O)n1CC(=O)NCC1CCCO1 (stereo unspecified) the results were EBV LMP1 NFkB 9, aSyn 5UTR inh 71*, Shn3 inh set2 2 and EWS-Fli inh 35.
For CC(=O)Oc1ccc(C(=O)Cc2ccc3ccccc3n2)c(O)c1C the results were EBV LMP1 NFkB -5, FN deposit inh -1, aSyn 5UTR inh -143, Shn3 inh set2 -86, EWS-Fli inh 55* and PAX8 inh HTS -95.
Screening CCCC#Cc1ccc([C@@H]2[C@H](CO)N3CCCCN(S(=O)(=O)Cc4ccccc4)C[C@@H]23)cc1 returned EWS-Fli inh 59* and PAX8 inh HTS 117*.
Screening COc1ccc(S(=O)(=O)Nc2ccc3c(c2)CC(=O)N([C@H](C)CO)C[C@H](C)[C@@H](CN(C)Cc2ccc(-c4ccccc4)cc2)O3)cc1 returned EWS-Fli inh -3 and PAX8 inh HTS 76*.
Screening O=c1cc(-c2ccccc2)[nH]c2cc(Cl)ccc12 returned EBV LMP1 NFkB 15, FN deposit inh 2, aSyn 5UTR inh 104*, Shn3 inh set2 14, EWS-Fli inh 59* and PAX8 inh HTS 15.
COc1cccc(N2CCN(C(=O)c3ccc(CS(=O)c4ccccc4Cl)o3)CC2)c1 (stereo unspecified) was read as EBV LMP1 NFkB 2, FN deposit inh -28, aSyn 5UTR inh 110*, Shn3 inh set2 15, EWS-Fli inh 51* and PAX8 inh HTS 93*.
`C[C@H]1CN([C@@H](C)CO)C(=O)Cc2cc(NS(C)(=O)=O)ccc2O[C@@H]1CN(C)C(=O)NC1CCCCC1` gave EWS-Fli inh -5 and PAX8 inh HTS -3.
For C=CCC[C@@H](Cc1ccc(F)cc1)C(=O)OC[C@@H](Cc1c[nH]c2ccccc12)NC(=O)[C@H](CC=C)CC(=O)N(CCO)Cc1ccccc1 the results were EBV LMP1 NFkB 9, FN deposit inh -17, Shn3 inh set2 50, EWS-Fli inh 4 and PAX8 inh HTS 101*.
Screening CCN(CC)c1ccc(/C=N/NC(=O)c2ccco2)c(O)c1 returned EBV LMP1 NFkB 69*, FN deposit inh 18, aSyn 5UTR inh 11, Shn3 inh set2 70, EWS-Fli inh -25 and PAX8 inh HTS -19.
For COc1cc(C(=O)N/N=c2/sc3ccccc3n2C)cc(OC)c1OC the results were EBV LMP1 NFkB -7, FN deposit inh 15, aSyn 5UTR inh -6, Shn3 inh set2 15, EWS-Fli inh 8 and PAX8 inh HTS 24.
Screening Cc1ccccc1C[n+]1cccc2ccccc21 returned EBV LMP1 NFkB 1, FN deposit inh -9, aSyn 5UTR inh -19, Shn3 inh set2 2, EWS-Fli inh 6 and PAX8 inh HTS 24.
`COc1ccc(/C=C2\SC(=S)N(CCC(=O)Nc3cccc(O)c3)C2=O)cc1OC` gave EBV LMP1 NFkB 4, FN deposit inh 5, aSyn 5UTR inh -25, Shn3 inh set2 -15, EWS-Fli inh -35 and PAX8 inh HTS 2.
`Cc1noc(C)c1NC(=O)N(C)C[C@H]1Oc2ccc(NC(=O)Nc3ccc4c(c3)OCO4)cc2C(=O)N([C@@H](C)CO)C[C@H]1C` gave EWS-Fli inh -4.
`C[C@H]1CN([C@@H](C)CO)C(=O)c2cccc(NS(=O)(=O)c3ccc(F)cc3)c2O[C@H]1CN(C)S(=O)(=O)c1ccc(F)cc1` gave EWS-Fli inh -6 and PAX8 inh HTS 0.
For Cc1ccccc1S(=O)(=O)N1[C@H](CO)[C@@H](c2ccc(C#CC3CC3)cc2)[C@@H]1C#N the results were FN deposit inh -21, EWS-Fli inh 13 and PAX8 inh HTS 64*.

High-throughput results (PubChem)
